Statin myotox sup – suppressors of statin myotoxicity in C2C12 myotubes, primary screen, cell-based, single point, plate reader; C2C12 myotubes + simvastatin, ATP luminescence, 48 h; scaled: DMSO 0, geranylgeraniol control 100; rescue of ATP level, % at 7.49 µM; 330,000 compounds, 0.78% hits; AID 602340, 2012;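 active means mean ATP rescue above about 67%, or every replicate alone reaching that limit, limit read from the data, passing the limit was not always enough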;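 further: myotubes were challenged with 10 µM simvastatin during compound exposure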
Xi reactivation – activators of inactive X chromosome reactivation, primary screen, imaging, XiGFP fibroblasts, GFP high-content imaging, set 2. XiGFP mouse fibroblasts, % GFP-positive cells imaging, 3 d; cells co-treated with 5-aza-dC sensitizer; scaled so ellipticine positive control = 100%. activation, % at 7.58 µM. 360,000 compounds, 0.055% hits. AID 743238, 2013;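 active means mean normalized replicate activation at least 10% and every replicate at or above 10%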
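Schedule: 3 d treatment, 15 min room-temperature fixation; system: 68-5-11 XiGFP fibroblast line; buffer or medium: DMEM plus 5-aza-dC sensitizer; control set: ellipticine 6 µM positive control; compound: one concentration, pinned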
FGF22 binding – binders of human FGF22 protein, primary screen, FGF22 synaptogenesis inhibitor project, biophysical, thermal shift, single point; recombinant FGF22 thermal shift, SYPRO orange fluorescence; percent of sucrose octasulfate shift, DMSO zero; activity (Tm shift, normalised), % at 9.99 µM; 340,000 compounds, 1.5% hits;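 active means mean Tm shift, scaled 0 neutral to 100 positive control, at about 1.3% or above, every replicate too, limit read from the data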
Target sequence (Q9HCT0 whole entry, looked up): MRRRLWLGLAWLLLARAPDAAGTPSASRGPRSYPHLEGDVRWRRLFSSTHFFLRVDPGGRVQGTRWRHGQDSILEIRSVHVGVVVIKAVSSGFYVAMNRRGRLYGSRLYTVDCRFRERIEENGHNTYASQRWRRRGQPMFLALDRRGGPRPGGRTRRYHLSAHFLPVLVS
PglD DTNB – C. jejuni PglD acetyltransferase inhibitors, primary screen, biochemical, DTNB colorimetric, single point; purified PglD enzyme, DTNB colorimetric CoA detection; inhibition, % at 12.5 µM; 360,000 compounds, 0.098% hits; AID 602405, 2012; in the data active means inhibition above about 16%, passing the limit was not always enough
E-selectin induc – E-selectin induction in HUVECs, primary screen, imaging, HUVEC, immunofluorescence imaging, single point | 260,000 compounds, 0.37% hits | AID 686992, 2013 | activation, % at 7.58 µM | normalized: neutral wells 0, TNF-alpha wells 100;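 active means mean E-selectin-positive cell signal at least 10% of the positive control, reached in at least 60% of replicates, without over 20% cell loss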
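Assay system: HUVEC, human umbilical vein endothelial cells / Amount: 3,000 HUVEC/well / Controls: TNF-alpha positive control, DMSO neutral control / Compound dosing: single concentration / Medium: EGM-2 over gelatin coat / Evaluation: percent E-selectin-positive cells / Signal: immunofluorescence imaging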
DENV2 CPE rescue – inhibitors of DENV2 cytopathic effect, primary screen, cell-based, plate reader, single concentration. DENV2-infected cells, cytopathic effect rescue. CPE inhibition, % at 9.99 µM. 350,000 compounds, 1.7% hits. AID 651640, 2012; in the data active means CPE inhibition above about 20%, passing the limit was not always enough; tested in BHK-21 cells
Each line names hits and unclear results; the compound was inactive in the other large screens. Compounds with a hit are over-represented: about 3.3% of the library has one in this group of screens.

CCOC(=O)c1ccccc1NC(=O)C1COc2ccccc2O1 (configuration not stated)	Statin myotox sup 94 (no result: Xi reactivation, FGF22 binding, E-selectin induc, DENV2 CPE rescue)
FC(F)(F)c1ccc(CN2C[C@@H]3C(c4ccc(C(F)(F)F)cc4)C4(c5cccnc5)CC3(C4)[C@H]2c2ccccc2)cc1 (some centres not stated)	Statin myotox sup 119.1
O=C(Nc1cc(S(=O)(=O)N2CCCCC2)ccc1Cl)c1ccccc1NS(=O)(=O)c1ccc(F)cc1	none (no result: Statin myotox sup, PglD DTNB, E-selectin induc)
CN=c1sc(C(=O)Nc2cccc(Cl)c2)cc(=O)n1C	none (no result: Xi reactivation, FGF22 binding, E-selectin induc, DENV2 CPE rescue)
O=C1CCCc2[nH]c(-c3ccccc3)nc21	FGF22 binding 43 (no result: Statin myotox sup, PglD DTNB, E-selectin induc)
Cc1n(N)c2ccccc2[n+]1CC(=O)c1ccccc1	FGF22 binding 43.1 (no result: Statin myotox sup, PglD DTNB)
COc1ccc(-c2c(C)nn3c(N4CCN(Cc5ccccc5)CC4)cc(C)nc23)cc1OC	none (no result: PglD DTNB)
C[C@@H]1CN([C@@H](C)CO)C(=O)Cc2cc(NC(=O)Nc3ccc4c(c3)OCO4)ccc2O[C@H]1CN(C)C(=O)Nc1ccc(F)cc1	DENV2 CPE rescue 45.3
C[C@@H]1CCCCO[C@@H](CN(C)C(=O)Cc2ccccc2)[C@H](C)CN([C@@H](C)CO)C(=O)c2cc(NS(=O)(=O)c3ccccc3)ccc2O1	none (no result: Statin myotox sup)
CCOc1ccc2nc(SCC#N)c(C#N)cc2c1	Statin myotox sup 80 (no result: Xi reactivation, FGF22 binding, E-selectin induc, DENV2 CPE rescue)
CCC(C)NC(=O)C(=O)NC1CCCC1 (configuration not stated)	FGF22 binding 44 (no result: Statin myotox sup, PglD DTNB, E-selectin induc)
CCN1CCN(c2ccc(S(=O)(=O)N3CCCCC3)cc2NC(=O)c2cccc(C)c2)CC1	none (no result: Statin myotox sup, PglD DTNB)
COc1ccc(/C=C(/C#N)C(=O)NC2CCCCC2)cc1Br	none (no result: Xi reactivation, FGF22 binding, E-selectin induc, DENV2 CPE rescue)
CCS(=O)(=O)Nc1ccc2c(c1)C(=O)N(C)C[C@@H](OC)[C@H](C)CN[C@H](C)CO2	none
Fc1ccc(NC(=S)NN=Cc2ccccc2Cl)cc1	FGF22 binding 43.2
O=C1CN(C(=O)COC(=O)c2cc(S(=O)(=O)N3CCOCC3)ccc2Cl)c2ccccc2N1	FGF22 binding 43.5
Cc1noc(C)c1NC(=O)N(C)C[C@H]1Oc2ccc(NC(=O)CCC(F)(F)F)cc2CC(=O)N([C@H](C)CO)C[C@@H]1C	none
CC(=O)n1cc([C@H]2C=C(C(=O)N3CCN(Cc4ccc5c(c4)OCO5)CC3)O[C@@H](OCc3ccc(CO)cc3)C2)c2ccccc21	DENV2 CPE rescue 24
CC1Sc2ccc(S(=O)(=O)NCCc3ccc(S(N)(=O)=O)cc3)cc2NC1=O (configuration not stated)	none (no result: E-selectin induc)
CC(C)NC(=O)N(C)C[C@H]1Oc2c(NC(=O)NC3CCCCC3)cccc2C(=O)N([C@H](C)CO)C[C@H]1C	none
O=C1CN(S(=O)(=O)c2ccccc2)C[C@@H]2[C@H](c3ccc(C#CCc4ccccc4)cc3)[C@@H](CO)N12	DENV2 CPE rescue inconclusive (no result: Statin myotox sup, FGF22 binding, PglD DTNB)
Cc1ccc(OCc2nnc(SCc3cc(=O)[nH]c4ccccc34)n2-c2ccccc2)cc1	DENV2 CPE rescue 60 (no result: Statin myotox sup, PglD DTNB)
C[C@@H]1CN([C@H](C)CO)C(=O)c2cc(NS(=O)(=O)c3ccccc3)ccc2O[C@@H]1CN(C)C(=O)NC1CCCCC1	E-selectin induc 117
CC(C)CCNC(=S)NC1CCCC1	none (no result: Xi reactivation, FGF22 binding, E-selectin induc, DENV2 CPE rescue)
COc1cc(-c2cc(NC(C)=O)c3ncc(-c4cc(OC)c(OC)c(OC)c4)n3c2)cc(OC)c1OC	none
O=C(O)CCN(Cc1ccccc1)S(=O)(=O)c1ccc(Cl)cc1F	FGF22 binding 43.7 (no result: PglD DTNB)
C[C@H](CO)N1C[C@H](C)[C@@H](CN(C)CC2CCOCC2)Oc2ncc(C3=CCCCC3)cc2C1=O	DENV2 CPE rescue inconclusive
Cc1nc(Nc2nc3ccccc3o2)nc(C)c1C	FGF22 binding 44 (no result: Statin myotox sup, PglD DTNB, E-selectin induc)
Cc1c(C(=O)N2CCCC2)oc2ccc(Br)cc12	DENV2 CPE rescue 53 (no result: E-selectin induc)
COc1ccc2c3c([nH]c2c1)[C@H](CO)N(C(=O)Nc1ccc(F)cc1)CC31CCN(S(=O)(=O)c2cn(C)cn2)CC1	none (no result: Statin myotox sup, FGF22 binding, PglD DTNB)
CC(C)NC(=O)N(C)C[C@H]1OCCCC[C@@H](C)Oc2ccc(NS(C)(=O)=O)cc2C(=O)N([C@@H](C)CO)C[C@H]1C	none (no result: Statin myotox sup)
CN1C(=O)[C@H]2[C@@H](/C=C/c3ccccc3)N3C(=O)CN(CCO)C(=O)[C@@]3(Cc3ccccc3)[C@H]2C1=O	none
CCCN(C)C[C@H]1OCCCC[C@H](C)Oc2ccc(NS(=O)(=O)c3c(C)noc3C)cc2C(=O)N([C@@H](C)CO)C[C@H]1C	DENV2 CPE rescue 32 (no result: Statin myotox sup)
COc1cc(OC)c(C2=NOC(C(=O)N3CCCc4ccccc43)C2)cc1Cl (configuration not stated)	Statin myotox sup 135 (no result: Xi reactivation, FGF22 binding, E-selectin induc, DENV2 CPE rescue)
Cc1ccc(NC(=O)CN2C(=O)N/C(=C/c3cc(C)n(-c4cccc(C(=O)O)c4)c3C)C2=O)cc1	FGF22 binding 44 (no result: Statin myotox sup, PglD DTNB, E-selectin induc)
C[C@H](CO)N1C[C@H](C)[C@@H](CN(C)Cc2ccncc2)Oc2ccc(N(C)C)cc2C1=O	DENV2 CPE rescue 47 (no result: E-selectin induc)
COc1cc2nc(N(C)C)nc(N)c2cc1OC	Statin myotox sup 78 (no result: Xi reactivation, FGF22 binding, E-selectin induc, DENV2 CPE rescue)
CCNC(=O)C[C@@H]1CC[C@H]2[C@H](COc3ccc(NC(=O)c4ccccc4Cl)cc3C(=O)N2C)O1	none
Cc1ccc(S(=O)(=O)N[C@H]2CC[C@@H](CCNC(=O)C3CCOCC3)O[C@H]2CO)cc1	DENV2 CPE rescue 22
COc1cc(NS(=O)(=O)c2ccc(NC(=S)NC(C)=O)cc2)nc(OC)n1	none (no result: Statin myotox sup)
C[C@@H]1CN([C@@H](C)CO)C(=O)c2cc(C3=CCCC3)cnc2O[C@H]1CN(C)Cc1ccccc1C(=O)O	none
NS(=O)(=O)c1ccc(N2C(=O)C3CC=CCC3C2=O)cc1 (configuration not stated)	FGF22 binding 43.9 (no result: Statin myotox sup, PglD DTNB, E-selectin induc)
CCCCCNC(=O)c1ccc2c(=O)[nH]c3c(C(=O)NCC4CCCO4)sc(=S)n3c2c1 (configuration not stated)	Statin myotox sup 118 (no result: Xi reactivation, FGF22 binding, E-selectin induc, DENV2 CPE rescue)
O=C(Nc1ccc(S(=O)(=O)N2CCCCC2c2cccnc2)cc1)c1c(F)cccc1F (configuration not stated)	FGF22 binding 43.7 (no result: Statin myotox sup, PglD DTNB, E-selectin induc)
O=C(Cc1ccccn1)N1CC(=O)N2[C@H](CO)[C@@H](c3ccc(C#CCC4CCCC4)cc3)[C@@H]2C1	none (no result: Statin myotox sup, PglD DTNB)

Assay outcomes deposited in PubChem BioAssay by Broad Institute.
